Laboratory results taken from paper PMC6110378 (The Pediatric Infectious Disease Journal, 2018).
≈ marks a conversion by molar mass, not a printed value. Starred links: 1 amine or outer side, 2 acyl side, 3 side chain; linkers in the order of their positions; H or OH if unused. Positions of bridges follow the written chain, without caps; N, C: chain ends. Non-standard residues stand in square brackets, D forms with d. Residues, ends and D or L forms follow the SMILES beside them. *: point of attachment. hTyr(3S-OH,4S-OH,3'-OSO3H) = N[C@H](C(=O)O)[C@H](O)[C@@H](O)c1ccc(O)c(OS(=O)(=O)O)c1; Orn(4R-OH,5R-OH) = O=C([C@H](C[C@@H](O)[C@@H](O)N[*:3])N[*:1])[*:2]; Pro(3S-OH,4S-Me) = C[C@H]1CN[C@H](C(=O)O)[C@H]1O; X1 = CCCCCOc1ccc(-c2cc(-c3ccc(C(=O)*)cc3)no2)cc1; Gln(3R-OH) = NC(=O)C[C@@H](O)[C@H](N)C(=O)O; Hyp = O=C(O)[C@@H]1C[C@@H](O)CN1

Legend:
[1] = test system: hematogenous Candida meningoencephalitis; conditions: rabbit model of hematogenous Candida meningoencephalitis; cited from earlier work
Population PK model = format: in vivo, human infants; conditions: 2-compartment population PK model, 64 infants
How it was run: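 The dataset was 287 HPLC-measured plasma concentrations from 64 infants aged 3–119 days in 4 pediatric trials, at doses of 0.75–10 mg/kg. A 2-compartment model was fitted in Pmetrics, with infusion into the central compartment and observations weighted by inverse assay variance. Clearance was allometrically scaled. Clearance and volume were normalized to the 1.8 kg mean weight. Kcp and Kpc are central↔peripheral transfer rates. Fit was assessed from observed versus predicted values, r2, bias and imprecision.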

Candida = assay: MIC values of isolates from infants with invasive candidiasis; format: cell-based

## CCCCCOc1ccc(-c2cc(-c3ccc(C(=O)N[C@H]4C[C@@H](O)[C@@H](O)NC(=O)[C@@H]5[C@@H](O)[C@@H](C)CN5C(=O)[C@H]([C@H](O)CC(N)=O)NC(=O)[C@H]([C@H](O)[C@@H](O)c5ccc(O)c(OS(=O)(=O)O)c5)NC(=O)[C@@H]5C[C@@H](O)CN5C(=O)[C@H]([C@@H](C)O)NC4=O)cc3)no2)cc1 [micafungin] (X1-[Orn(4R-OH,5R-OH)]T[Hyp][hTyr(3S-OH,4S-OH,3'-OSO3H)][Gln(3R-OH)][Pro(3S-OH,4S-Me)]; lactam 1-C)
[1]
  AUC:MIC ratio PD target for near-maximal effect: 1332
  CNS PD target AUC for near-maximal effect: approximately 166.5 mg·h/L
Population PK model; normalized to 1.8 kg, median
  Vstd (volume in the central compartment), median: 0.43 L/1.8 kg
Population PK model; mean (range)
  Kcp (rate of drug moving from the central to the peripheral compartment), mean: 1.74 (0.035–5.966) h^–1
  Kpc (rate of drug moving from the peripheral to the central compartment), mean: 1.92 (0.090–5.970) h^–1
Population PK model; median
  Kcp, median: 0.99 h^–1
  Kpc, median: 2.00 h^–1
Candida; isolates of infants in the 2 mg/kg study (n = 17)
  MIC90: 1 mg/L (≈ 0.787 µM)
Candida; isolates of infants in the 10 mg/kg study (n = 12)
  MIC90: 2 mg/L (≈ 1.57 µM)
